# Test results taken from ChEMBL document CHEMBL4184291, “Discovery of N-arylpyrroles as agonists of GPR120 for the treatment of type II diabetes” (Bioorg Med Chem Lett, 2018).
# Key:
# [1] = Stability of the compound in air assessed as oxidation; type: physicochemical
# [2] = target: T1, Free fatty acid receptor 4 (Homo sapiens, UniProt Q5NUL3); assay: Agonist activity at recombinant human GPR120 short isoform expressed in HEK293 cells assessed as intracellular calcium flux measured for 300 secs at 1 sec time interval by Fluo-4 NW based FLIPR assay; type: functional, cell-based
# T1 sequence (Q5NUL3 whole entry): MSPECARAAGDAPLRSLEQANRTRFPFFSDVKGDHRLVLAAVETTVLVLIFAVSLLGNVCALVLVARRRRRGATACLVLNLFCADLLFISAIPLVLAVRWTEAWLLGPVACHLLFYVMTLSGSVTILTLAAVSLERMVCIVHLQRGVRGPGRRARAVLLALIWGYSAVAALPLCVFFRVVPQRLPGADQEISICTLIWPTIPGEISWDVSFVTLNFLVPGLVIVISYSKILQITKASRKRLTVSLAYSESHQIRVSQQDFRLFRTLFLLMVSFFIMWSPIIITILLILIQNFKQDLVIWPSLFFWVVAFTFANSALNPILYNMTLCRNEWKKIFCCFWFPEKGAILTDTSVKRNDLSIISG
# Summary of the method: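 Human GPR120 calcium-flux assay in HEK-293 cells; values are averages of n > 2 runs, SEM < ±25%.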
# [3] = Protein binding in rat plasma; type: ADME, cell-free; conditions: read-out: PPB (converted)
# [4] = Protein binding in human plasma; type: ADME, cell-free; conditions: read-out: PPB (converted)
# [5] = Protein binding in mouse plasma; type: ADME, cell-free; conditions: read-out: PPB (converted)
# Cytochrome P450 3A4 = Cytochrome P450 3A4 (Homo sapiens, UniProt P08684); assay: Inhibition of CYP3A4 (unknown origin); type: ADME
# [6] = Half life in rat liver microsomes; type: ADME, microsome
# Cytochrome P450 2D6 = Cytochrome P450 2D6 (Homo sapiens, UniProt P10635); assay: Inhibition of CYP2D6 (unknown origin); type: ADME
# [7] = Half life in human liver microsomes; type: ADME, microsome
# Cytochrome P450 1A2 = target: T2, Cytochrome P450 1A2 (Homo sapiens, UniProt P05177); assay: Inhibition of CYP1A2 (unknown origin); type: ADME
# T2 sequence (P05177 whole entry): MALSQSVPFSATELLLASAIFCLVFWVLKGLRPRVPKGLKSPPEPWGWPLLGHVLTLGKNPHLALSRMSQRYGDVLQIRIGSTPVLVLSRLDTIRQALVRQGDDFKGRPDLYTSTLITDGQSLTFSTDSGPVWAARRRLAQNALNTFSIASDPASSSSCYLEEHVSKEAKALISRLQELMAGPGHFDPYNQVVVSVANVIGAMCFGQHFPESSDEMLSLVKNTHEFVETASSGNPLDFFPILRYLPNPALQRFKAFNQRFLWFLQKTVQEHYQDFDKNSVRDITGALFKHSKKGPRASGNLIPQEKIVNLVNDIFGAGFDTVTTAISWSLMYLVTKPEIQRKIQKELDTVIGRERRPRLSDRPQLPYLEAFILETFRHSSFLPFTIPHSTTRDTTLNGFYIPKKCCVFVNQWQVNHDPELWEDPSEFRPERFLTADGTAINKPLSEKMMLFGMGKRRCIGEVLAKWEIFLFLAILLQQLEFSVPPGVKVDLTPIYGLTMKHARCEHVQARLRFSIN
# [8] = Half life in mouse liver microsomes; type: ADME, microsome
# Cytochrome P450 2C9 = Cytochrome P450 2C9 (Homo sapiens, UniProt P11712); assay: Inhibition of CYP2C9 (unknown origin); type: ADME
# Cytochrome P450 2C19 = Cytochrome P450 2C19 (Homo sapiens, UniProt P33261); assay: Inhibition of CYP2C19 (unknown origin); type: ADME
# Mus musculus [9] = assay: Antiobesity activity in diet-induced obesity C57Bl6/J mouse model assessed as change in plasma glucose level at 3 mg/kg qd for 15 days measured on day 15 post 6 hrs fasting; type: functional
# Mus musculus [10] = assay: Antiobesity activity in diet-induced obesity C57Bl6/J mouse model assessed as final insulin level in plasma at 3 mg/kg qd for 15 days measured on day 15 post 6 hrs fasting (reference value: 7304 +/- 2967 pg/ml); type: functional
# Mus musculus [11] = assay: Antiobesity activity in diet-induced obesity C57Bl6/J mouse model assessed as final glucose level in plasma at 3 mg/kg qd for 15 days measured on day 15 post 6 hrs fasting (reference value: 184 +/- 30 mg/dL); type: functional
# Mus musculus [12] = assay: Antiobesity activity in diet-induced obesity C57Bl6/J mouse model assessed as change in plasma insulin level at 3 mg/kg qd for 15 days measured on day 15 post 6 hrs fasting; type: functional
# Mus musculus [13] = assay: Antiobesity activity in diet-induced obesity C57Bl6/J mouse model assessed as basal insulin level in plasma at 3 mg/kg qd for 15 days measured on day 15 post 6 hrs fasting (reference value: 16959 +/- 4943 pg/ml); type: functional
# Mus musculus [14] = assay: Antiobesity activity in diet-induced obesity C57Bl6/J mouse model assessed as basal glucose level in plasma at 3 mg/kg qd for 15 days measured on day 15 post 6 hrs fasting (reference value: 187 +/- 24 mg/dL); type: functional
# Chain of Cytochrome P450 2C9 (P11712 whole entry): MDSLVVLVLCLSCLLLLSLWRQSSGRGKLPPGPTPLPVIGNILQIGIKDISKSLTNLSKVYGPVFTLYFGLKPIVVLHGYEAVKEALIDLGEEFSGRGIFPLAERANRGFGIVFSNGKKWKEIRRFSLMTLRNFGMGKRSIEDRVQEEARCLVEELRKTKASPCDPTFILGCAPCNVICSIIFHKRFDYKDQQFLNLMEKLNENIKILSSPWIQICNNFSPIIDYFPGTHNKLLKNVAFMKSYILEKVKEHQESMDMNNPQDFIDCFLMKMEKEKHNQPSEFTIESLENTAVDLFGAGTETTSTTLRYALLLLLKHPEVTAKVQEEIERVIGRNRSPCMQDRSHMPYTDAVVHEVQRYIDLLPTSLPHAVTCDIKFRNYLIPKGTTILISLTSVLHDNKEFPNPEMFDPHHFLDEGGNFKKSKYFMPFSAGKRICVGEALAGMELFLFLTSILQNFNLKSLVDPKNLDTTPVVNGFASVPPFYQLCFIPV
# Chain of Cytochrome P450 3A4 (P08684 whole entry): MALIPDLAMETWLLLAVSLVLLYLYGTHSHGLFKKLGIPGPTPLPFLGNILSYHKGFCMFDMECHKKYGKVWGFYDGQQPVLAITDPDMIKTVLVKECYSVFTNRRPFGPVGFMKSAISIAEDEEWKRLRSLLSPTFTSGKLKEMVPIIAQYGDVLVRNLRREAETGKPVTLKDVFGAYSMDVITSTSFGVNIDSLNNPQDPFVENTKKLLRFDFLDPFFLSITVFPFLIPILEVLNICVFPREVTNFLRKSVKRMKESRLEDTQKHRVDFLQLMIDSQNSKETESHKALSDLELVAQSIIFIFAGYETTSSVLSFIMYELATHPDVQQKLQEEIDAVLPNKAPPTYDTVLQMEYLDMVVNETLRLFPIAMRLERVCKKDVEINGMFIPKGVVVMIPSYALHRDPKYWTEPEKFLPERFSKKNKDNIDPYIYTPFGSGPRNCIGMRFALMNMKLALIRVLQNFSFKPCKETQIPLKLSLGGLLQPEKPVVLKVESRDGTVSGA
# Chain of Cytochrome P450 2D6 (P10635 whole entry): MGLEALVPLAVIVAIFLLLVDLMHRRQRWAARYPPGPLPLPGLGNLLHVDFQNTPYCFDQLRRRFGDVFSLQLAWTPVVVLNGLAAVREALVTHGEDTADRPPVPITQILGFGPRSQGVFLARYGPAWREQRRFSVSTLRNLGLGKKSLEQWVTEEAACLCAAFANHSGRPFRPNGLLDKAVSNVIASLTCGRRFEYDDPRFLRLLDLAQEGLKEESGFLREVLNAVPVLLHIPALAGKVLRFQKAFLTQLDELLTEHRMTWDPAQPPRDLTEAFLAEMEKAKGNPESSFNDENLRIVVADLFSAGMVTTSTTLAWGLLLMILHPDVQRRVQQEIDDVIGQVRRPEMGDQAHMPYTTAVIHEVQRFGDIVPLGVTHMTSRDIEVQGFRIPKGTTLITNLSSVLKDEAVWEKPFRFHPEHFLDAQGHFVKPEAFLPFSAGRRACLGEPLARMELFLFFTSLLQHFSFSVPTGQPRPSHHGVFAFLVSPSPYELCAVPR
# Chain of Cytochrome P450 2C19 (P33261 whole entry): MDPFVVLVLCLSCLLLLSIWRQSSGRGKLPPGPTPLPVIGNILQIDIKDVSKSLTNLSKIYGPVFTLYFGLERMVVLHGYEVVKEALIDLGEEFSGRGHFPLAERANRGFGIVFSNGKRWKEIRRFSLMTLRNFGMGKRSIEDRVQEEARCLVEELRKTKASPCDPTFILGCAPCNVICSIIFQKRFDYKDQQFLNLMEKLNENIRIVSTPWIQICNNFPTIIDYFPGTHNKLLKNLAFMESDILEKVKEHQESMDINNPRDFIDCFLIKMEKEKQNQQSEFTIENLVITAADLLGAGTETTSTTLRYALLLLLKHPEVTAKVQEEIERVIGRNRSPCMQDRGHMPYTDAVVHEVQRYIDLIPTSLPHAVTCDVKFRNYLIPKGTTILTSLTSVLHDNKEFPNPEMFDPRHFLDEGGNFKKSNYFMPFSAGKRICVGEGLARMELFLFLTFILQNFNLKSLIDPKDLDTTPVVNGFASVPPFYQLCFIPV
compound,measurement,setting,value
Cc1c(CCC(=O)O)ccc(OCc2cccn2-c2ccc(Br)cc2)c1C,Stability,[1],Unstable
COc1ccc(-n2ccc(C(F)(F)F)c2COc2c(F)cc(CCC(=O)O)cc2F)cc1,EC50,[2],184 nM
COC(=O)CCc1cc(F)c(OCc2c(C(F)(F)F)ccn2-c2ccc(Cl)cc2)c(F)c1,EC50,[2],> 5000 nM
Cc1c(CCC(=O)O)ccc(OCc2c(C(F)(F)F)ccn2-c2ccc(Cl)cc2)c1C,Stability,[1],Stable
CCc1ccc(-n2ccc(C(F)(F)F)c2COc2ccc(CCC(=O)O)c(F)c2F)cc1,fraction unbound,[3],0.0008
same,fraction unbound,[4],0.0002
same,fraction unbound,[5],0.0014
same,INH,Cytochrome P450 3A4,> 10 µM
same,half-life,[6],< 4 min
same,INH,Cytochrome P450 2D6,> 10 µM
same,half-life,[7],15 min
same,INH,Cytochrome P450 1A2,> 10 µM
same,half-life,[8],7 min
same,INH,Cytochrome P450 2C9,7 µM
same,INH,Cytochrome P450 2C19,9 µM
O=C(O)CCc1cc(F)c(OCc2c(C(F)(F)F)ccn2-c2ccccc2)c(F)c1,EC50,[2],100 to 101 nM
Cc1ccc(-n2ccc(C(F)(F)F)c2COc2c(F)cc(CCC(=O)O)cc2F)cc1,fraction unbound,[3],0.0015
same,fraction unbound,[4],0.0008
same,fraction unbound,[5],0.0041
same,INH,Cytochrome P450 3A4,> 10 µM
same,half-life,[6],< 4 min
same,INH,Cytochrome P450 2D6,> 10 µM
same,half-life,[7],7 min
same,INH,Cytochrome P450 1A2,> 10 µM
same,half-life,[8],85 min
same,INH,Cytochrome P450 2C9,4.2 µM
same,INH,Cytochrome P450 2C19,> 10 µM
O=C(O)CCc1ccc(OCc2c(C(F)(F)F)ccn2-c2ccc(Cl)cc2)c(F)c1F,Stability,[1],Stable
CN(CCOc1ccc(CC2SC(=O)NC2=O)cc1)c1ccccn1 (centres undefined) [ROSIGLITAZONE],Activity,Mus musculus [9],-36.6 mg/dL
same,Activity,Mus musculus [10],1348 pg/mL
same,Activity,Mus musculus [11],148 mg/dL
same,Activity,Mus musculus [12],-5970 pg/mL
same,Activity,Mus musculus [13],15956 pg/mL
same,Activity,Mus musculus [14],188 mg/dL
